Here are results for 13 molecules from ChEMBL document CHEMBL4402610 (J Med Chem, 2020).

Where only a bound is given, the exact number is not on record here.

One assay addresses Protease (Human immunodeficiency virus 1, UniProt Q9YQ12). The experiment in a line: Inhibition of HIV-1 protease.
Assay [1] deals with Human immunodeficiency virus 1. The experiment in a line: Antiviral activity against HIV1 LAI infected in human MT2 cells. As to conditions: Human immunodeficiency virus 1, M:B_Lai. It is filed as functional, organism-based.
Assay [2] deals with Human immunodeficiency virus 1. The experiment in a line: Antiviral activity against HIV1 NL4-3 infected in human MT4 cells assessed as reduction in p24 Gag protein production. The class given is functional, organism-based. Conditions: Human immunodeficiency virus 1, NL4-3, MT4.
For assay [3], the system named is Human immunodeficiency virus 1. As to the kind of experiment: Antiviral activity against atazanavir resistant HIV1 harboring protease L23I/E34Q/K43I/M46I/I50L/G51A/L63P/A71V/V82A/T91A mutant infected in human MT4 cells assessed as reduction in p24 Gag production. The class given is functional, organism-based. Conditions: Human immunodeficiency virus 1, MT4. Summed up: (§1)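 MT-4 cells (10^5/mL) were exposed to 100 TCID50s of each HIV-1 and treated with drug. Inhibition of p24 Gag protein production was the endpoint for EC50. PI-resistant variants had been selected in vitro by passaging HIV-1 NL4-3 in MT-4 cells under increasing PI (up to 5 μM). Assays were run in duplicate, and values are means of two independent experiments.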

The subject of assay [4] is Human immunodeficiency virus 1. As to the kind of experiment: Antiviral activity against lopinavir resistant HIV1 harboring protease L10F/V32I/M46I/I47A/A71V/I84V mutant infected in human MT4 cells assessed as inhibition of p24 Gag production. The class given is functional, organism-based. As to conditions: Human immunodeficiency virus 1, MT4. The method, boiled down:
as §1

The test system of assay [5] is Human immunodeficiency virus 1. As to the kind of experiment: Antiviral activity against darunavir resistant HIV1 harboring protease P30 L10I/I15V/K20R/L24I/V32I/M36I/ M46L/L63P/K70Q/V82A/I84V/L89M mutant infected in human MT4 cells assessed as reduction in p24 Gag production. The class given is functional, organism-based. As to conditions: Human immunodeficiency virus 1, MT4. Summed up:
as §1

Assay [6] can be described thus: Selectivity ratio of IC50 for antiviral activity against atazanavir resitant HIV1 harboring protease L23I/E34Q/K43I/M46I/I50L/G51A/L63P/A71V/V82A/T91A mutant infected in human MT4 cells to IC50 for antiviral activity against wild-type HIV1 NL4-3. It is filed as functional.
The nature of assay [7]: Selectivity ratio of IC50 for antiviral activity against lopinavir resistant HIV1 harboring protease L10F/V32I/M46I/I47A/A71V/I84V mutant infected in human MT4 cells to IC50 for antiviral activity against wild-type HIV1 NL4-3. The class given is functional.
The nature of assay [8]: Selectivity ratio of IC50 for antiviral activity against darunavir resistant HIV1 P30 harboring protease L10I/I15V/K20R/L24I/V32I/M36I/ M46L/L63P/K70Q/V82A/I84V/L89M mutant infected in human MT4 cells to IC50 for antiviral activity against wild-type HIV1 NL4-3. It is filed as functional.

Protease, sequence (Q9YQ12 whole entry): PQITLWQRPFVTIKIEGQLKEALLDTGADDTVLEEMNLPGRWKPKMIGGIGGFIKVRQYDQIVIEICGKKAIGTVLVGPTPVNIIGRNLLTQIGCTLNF

By Ki is commonly meant a dissociation constant, usually derived from enzyme kinetics or from competition with a known ligand. Higher therefore signals a looser hold on the target. In general, IC50 refers to the midpoint of a concentration-inhibition curve. The molecule `CC(C)CN(C[C@@H](O)[C@H](Cc1ccccc1)NC(=O)OC1C[C@@H]2CO[C@@H]3OC1C[C@H]23)S(=O)(=O)c1ccc2nc(NC(C)C)oc2c1` (stereo partly drawn) registered a Ki on Protease of 0.006 nM. The IC50 in [1] turned out to be 1.73 nM.

On Protease, `CC(C)CN(C[C@@H](O)[C@H](Cc1ccccc1)NC(=O)O[C@H]1C[C@H]2CO[C@H]3OC1C[C@@H]23)S(=O)(=O)c1ccc2nc(NC3CC3)sc2c1` registered a Ki of 0.027 nM. This molecule came in with an IC50 in [1] of 1.86 nM.

At Protease, `CC(C)CN(C[C@@H](O)[C@H](Cc1cccc(F)c1)NC(=O)OC1C[C@@H]2CO[C@@H]3OC1C[C@H]23)S(=O)(=O)c1ccc2nc(NC3CC3)sc2c1` (stereo partly drawn) gave a Ki of 0.008 nM. The IC50 in assay [1] turned out to be 1.28 nM.

The molecule `CC(C)CN(C[C@@H](O)[C@H](Cc1ccc(F)cc1)NC(=O)O[C@H]1C[C@H]2CO[C@H]3OC1C[C@@H]23)S(=O)(=O)c1ccc2nc(NC3CC3)sc2c1` yielded an inhibitory constant (Ki) at Protease of 0.036 nM. This molecule also showed an IC50 in [1] of 0.4 nM.

On Protease, `COc1ccc(S(=O)(=O)N(CC(C)C)C[C@@H](O)[C@H](Cc2ccccc2)NC(=O)O[C@H]2C[C@H]3CO[C@H]4OC2C[C@@H]34)cc1` gave an inhibitory constant (Ki) of 0.034 nM. For the same molecule, in assay [1], the IC50 was found to be 71.7 nM.

Take `CC(C)CN(C[C@@H](O)[C@H](Cc1ccccc1)NC(=O)OC1C[C@@H]2CO[C@@H]3OC1C[C@H]23)S(=O)(=O)c1ccc2nc(NC3CC3)sc2c1` (stereo partly drawn): the Ki on Protease was 0.002 nM. For the same molecule, inhibition in assay [1] was half-maximal at 3.3 nM (IC50).

The molecule `CC(C)CN(C[C@@H](O)[C@H](Cc1ccc(F)cc1)NC(=O)OC1C[C@@H]2CO[C@@H]3OC1C[C@H]23)S(=O)(=O)c1ccc2nc(NC3CC3)sc2c1` (stereo partly drawn) returned an inhibition constant Ki at Protease of 0.002 nM. Besides, in [1], 0.46 nM corresponded to half-maximal inhibition (IC50).

On Protease, `CC(C)CN(C[C@@H](O)[C@H](Cc1cccc(F)c1)NC(=O)O[C@H]1C[C@H]2CO[C@H]3OC1C[C@@H]23)S(=O)(=O)c1ccc2nc(NC3CC3)sc2c1` displayed a Ki of 0.024 nM. Moreover, in [1], half-maximal inhibition (IC50) was put at 2.7 nM.

`COc1ccc(S(=O)(=O)N(CC(C)C)C[C@@H](O)[C@H](Cc2ccccc2)NC(=O)OC2C[C@@H]3CO[C@@H]4OC2C[C@H]34)cc1` (stereo partly drawn) came in with a Ki on Protease of 0.008 nM. In assay [1], this molecule displayed an IC50 of 38 nM.

In turn, `CC(C)CN(C[C@@H](O)[C@H](Cc1ccccc1)NC(=O)O[C@H]1C[C@H]2CO[C@H]3OC1C[C@@H]23)S(=O)(=O)c1ccc2nc(NC(C)C)oc2c1` came in with a Ki at Protease of 0.047 nM. Besides, the IC50 in [1] was 0.3 nM; in [2], 38 nM; in assay [3], 350 nM; in assay [4], > 1000 nM; in [5], 640 nM. Moreover, the figures for the “Ratio IC50” value in assay [6], in assay [7] and in assay [8] were 9.1, >26 and 17, respectively.

Molecule `CC(C)CN(C[C@@H](O)[C@H](Cc1cc(F)cc(F)c1)NC(=O)O[C@H]1C[C@H]2CO[C@H]3OC1C[C@@H]23)S(=O)(=O)c1ccc2nc(NC3CC3)sc2c1` gave a Ki at Protease of 0.007 nM. Besides, inhibition in assay [1] was half-maximal at 2.25 nM (IC50).

Turning to `CC(C)CN(C[C@@H](O)[C@H](Cc1cc(F)cc(F)c1)NC(=O)OC1C[C@@H]2CO[C@@H]3OC1C[C@H]23)S(=O)(=O)c1ccc2nc(NC3CC3)sc2c1` (stereo partly drawn), at Protease, affinity was put at a Ki of 0.054 nM. The IC50 was found to be 0.086 nM in assay [1]; 0.034 nM in assay [2]; 0.21 nM in assay [3]; 4.3 nM in [4]; 4.5 nM in assay [5]. Further, the “Ratio IC50” value in assay [6] came to 6.3; in [7], 127; in [8], 133.

Consider `COC(=O)N[C@H](C(=O)N[C@@H](Cc1ccccc1)[C@@H](O)CN(Cc1ccc(-c2ccccn2)cc1)NC(=O)[C@@H](NC(=O)OC)C(C)(C)C)C(C)(C)C` [ATAZANAVIR], for which the IC50 was 4 nM in [2], > 1000 nM in assay [3], 430 nM in assay [4] and > 1000 nM in assay [5]. In assay [7], the “Ratio IC50” value is listed as 107.
